Screens: PubChem, Sanford-Burnham Center for Chemical Genomics
hIAP inh: human IAP inhibition; P09923; purified IAP, CDP-Star luminescence, 30 min; inhibition, % at 10 µM; hit rate 0.12% among 330,000;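 active means inhibition reaching a set limit with compound at 10 µM in the primary screen, cut at about 35% in these data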;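 further: plate controls were DMSO wells with enzyme for no effect and no-enzyme buffer wells for full effect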
Target sequence (P09923 whole entry, looked up): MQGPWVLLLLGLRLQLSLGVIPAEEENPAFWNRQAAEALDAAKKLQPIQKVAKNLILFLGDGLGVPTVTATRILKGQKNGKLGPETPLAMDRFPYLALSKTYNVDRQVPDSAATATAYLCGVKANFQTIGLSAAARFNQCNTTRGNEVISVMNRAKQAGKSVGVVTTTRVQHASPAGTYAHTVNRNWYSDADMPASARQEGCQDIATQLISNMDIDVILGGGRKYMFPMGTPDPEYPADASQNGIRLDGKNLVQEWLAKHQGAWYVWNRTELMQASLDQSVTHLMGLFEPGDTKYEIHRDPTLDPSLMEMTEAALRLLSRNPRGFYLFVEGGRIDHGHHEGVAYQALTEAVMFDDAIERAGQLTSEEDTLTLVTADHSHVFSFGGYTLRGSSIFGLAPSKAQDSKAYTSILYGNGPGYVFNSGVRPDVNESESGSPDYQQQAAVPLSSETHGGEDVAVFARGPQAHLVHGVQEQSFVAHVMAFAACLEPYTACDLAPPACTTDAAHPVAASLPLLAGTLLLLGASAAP
mIAP act: mouse IAP activation | muIAP, CDP-Star luminescence, 30 min; stronger effect = higher value; 1 = vehicle-only enzyme signal, 0 = enzyme-free wells | activation factor at 10 µM | hit rate 0.24% among 330,000 | AID 2805;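 active means activation factor of at least 2 at 20 µM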
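Assay system: mouse IAP enzyme; reagent: chemiluminescent substrate CDP-Star; dosing: test compounds delivered from DMSO solution; schedule: 30 min at room temperature; measured by: luminescence from enzymatic CDP-Star hydrolysis; controls: DMSO-only wells and no-enzyme negative control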
bIAP activator: increases bovine intestinal alkaline phosphatase activity; purified bovine IAP, CDP-star luminescence, 30 min; stronger effect = higher value; fold of DMSO-control signal, blank-subtracted; activation factor at 20 µM; hit rate 0.17% among 200,000; AID 1016;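 active means activation factor of 2 or more at 20 µM, a signal rise over negative controls twice the positive control's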
bIAP inh: intestinal alkaline phosphatase (bovine) inhibition | AID 1019 | inhibition, % at 20 µM | 190,000 tested, under 10 active | purified bovine IAP, CDP-star luminescence, 30 min;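 active means over 50% inhibition of intestinal alkaline phosphatase at 20 µM in the single-dose screen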
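Assay system – bovine IAP enzyme · Quantity – bovine IAP at 1/65,000,000 final dilution · Detection – CDP-star luminescence signal · Times – 30 min reaction at room temperature · Also added – CDP-star substrate at 30 µM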
hIAP activ: increases human intestinal alkaline phosphatase activity; activation factor at 10 µM; hit rate 0.16% among 330,000; purified human IAP, CDP-Star luminescence, 30 min; stronger effect = higher value; 1 = vehicle-only enzyme, 0 = enzyme-free background; AID 2524;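 active means activation factor of the enzyme at least 2-fold when tested at 20 µM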
mIAP inh: mouse IAP inhibition | purified mouse IAP, CDP-Star luminescence, 30 min | inhibition, % at 10 µM | hit rate 0.2% among 330,000 | AID 2806;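 active means inhibition of at least 40% at 10 µM in the primary screen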;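 further: plate controls were DMSO with enzyme for no effect and no enzyme wells for full effect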
mIAP inh confirm: mouse IAP inhibition confirmation | inhibition, % at 10 µM | hit rate 4.7% among 11,000 | purified mouse IAP, CDP-Star luminescence, 30 min | shares compounds with mIAP inh;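 active means inhibition of at least 40% at 10 µM in either of the two replicates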;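 further: plate controls were DMSO wells with enzyme for no effect and buffer wells lacking enzyme for full effect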
* hit, by the source's call; i = inactive; / = no result given. Rows were chosen to be rich in hits. Some 0.77% of all compounds tested hit in one or more screens of this group.

SMILES	hIAP inh	mIAP act	bIAP activator	bIAP inh	hIAP activ	mIAP inh	mIAP inh confirm
CCOC(=O)[C@@H]1[C@H]2COc3ccc(Br)cc3[C@@H]2N2C(=O)N(c3ccc(F)cc3)C(=O)[C@]12C	-9	0.99	/	/	1.1	1	/
CN(C)c1ccc(NC(=O)CSc2nnc(-c3ccco3)c(-c3ccco3)n2)cc1	14	0.51	/	/	0.86	49*	60*
Cc1ccc(NC(=S)NC(NC(=O)c2ccccc2C)C(Cl)(Cl)Cl)c(C)c1 (centres undefined)	-16	3.1*	1	-5	1.2	-212	-211
CCc1ccc(NC(=O)Nc2ccc3c(c2)N(C)C(=O)CS3)cc1	-60	2.9*	0.9	13	1.6	-187	-114
COc1ccc(C(=O)/C=C/c2ccc(OC)c(Cn3nnc4ccccc43)c2)cc1	24	0.94	0.9	12	0.76	6	/
CC(C)CC1NC(=O)N(CC(=O)Nc2ccc(OC(F)F)cc2)C1=O (centres undefined)	0	1	/	/	1	-3	/
Cc1ccc(S(=O)(=O)NCC(=O)N/N=C/c2ccc(Cl)cc2Cl)cc1	3	1	1	3	0.97	-2	/
CC(C)C(C(=O)O)N1C(=O)/C(=C/C=C/c2ccco2)SC1=S (centres undefined)	-11	0.34	0.8	23	1.1	66*	74*
O=C(/C=C/c1ccc(S(=O)(=O)NCc2ccco2)cc1)N1CCN(c2ccccc2)CC1	12	0.93	1.2	-17	0.88	7	/
Cc1c(Br)c(O)c(Br)c2sc(=O)oc12	-9	0.41	/	/	1.1	59*	65*
CCc1ccc(NC(=S)N2CCC(NC(=O)c3ccccc3)CC2)cc1	-11	0.97	/	/	1.1	3	/
Cc1cc(-c2csc(N)n2)c(C)n1Cc1ccco1	9	0.49	1.1	-8	0.91	51*	43*
O=C1c2ccccc2S(=O)(=O)c2cc(N3CCC(C(=O)N4CCCCC4)CC3)ccc21	19	1	/	/	0.81	-2	/
Cc1ccc(-n2nnnc2SCC(=O)Nc2ccc(N3CCN(C)CC3)cc2)c(C)c1	3	0.99	/	/	0.97	1	/
N#CC1(NC(=O)CSc2nnc(Nc3ccccc3F)s2)CCCC1	-4	1	/	/	1	-4	/
COc1ccccc1[C@H]1C(c2ccccc2)=NN(c2ccccc2)[C@@H]1CO	/	2.2*	/	/	/	-116	-99
O=C(NS(=O)(=O)N1CCOCC1)C1=C(N2CCCC2)COC1=O	-12	0.93	/	/	1.1	7	/
COc1ccc(/C=N/N2C(=O)CSC2=S)cc1	-3	0.53	1.2	-16	1	47*	60*
C#CCOCCOCCOCCNc1nc(N2CCN(C(=O)CCCCCCCCCCNC(=O)Cn3cc(CCCCCN)nn3)CC2)nc(N2CCN(C(=O)CCCCCCCCCCNC(=O)Cn3cc(C[C@@H](C)O)nn3)CC2)n1	-28	2.1*	/	/	1.3	-113	-122
CC(Cc1ccc(O)c(O)c1)C(C)Cc1ccc(O)c(O)c1 (centres undefined)	-14	0.42	/	/	1.1	58*	51*
CC1CC(=O)c2c(cc3c(-c4c(O)cc(O)c5c(O)c6c(cc45)OC(C)CC6=O)c(O)cc(O)c3c2O)O1 (centres undefined)	12	0.58	0.7	29	0.89	42*	68*
C[C@H](CO)N1C[C@H](C)[C@H](CN(C)Cc2ccc(Oc3ccccc3)cc2)Oc2ccc(NC(=O)Nc3cccc4ccccc34)cc2CC1=O	0	2.8*	/	/	1	-176	-103
COC(=O)c1sc2nc(-c3ccco3)ccc2c1N	6	0.48	1	3	0.94	52*	53*
Cc1ccc(-c2csc(N)n2)s1	23	0.32	1	3	0.77	68*	78*
Cc1ccc(C)c(C(=O)CCC(=O)Nc2ccc(F)cc2)c1	-12	1	/	/	1.1	-4	/
SMILES	hIAP inh	mIAP act	bIAP activator	bIAP inh	hIAP activ	mIAP inh	mIAP inh confirm
O=c1oc(/C=C/c2ccco2)nc2sc3c(c12)CCC3	-10	0.37	0.9	14	1.1	63*	62*
COCCCNC(=S)Nc1ccccc1C	14	0.92	0.9	13	0.86	8	/
O=C(Nc1ccc(Cl)c(Cl)c1)Nc1ccc(Br)cc1F	5	3.5*	1.1	-10	0.95	-253	-124
C[C@H](CO)N1C[C@H](C)[C@@H](CN(C)C(=O)Nc2ccc(C(F)(F)F)cc2)Oc2c(NS(=O)(=O)c3cn(C)cn3)cccc2C1=O	6	1.2	/	/	0.94	-16	/
O=C(O)/C=C\c1cc2c(cc1[N+](=O)[O-])OCO2	-16	0.58	/	/	1.2	42*	45*
C/C(=N\NC(=O)CC#N)c1cc2ccc(O)cc2oc1=O	-4	0.57	0.7	27	1	43*	48*
Cc1cc(C)c(S(=O)(=O)N2CCCCC2CCNC(=O)C(=O)NCc2cccnc2)c(C)c1 (centres undefined)	1	0.98	/	/	0.99	2	/
O=C(Cc1cccs1)NC(Cc1c[nH]c2ccccc12)C(=O)O (centres undefined)	13	1.1	/	/	0.87	-8	/
CSC1=NSC2=NC(=O)/C(=C/c3coc4ccc(O)cc4c3=O)C(=N)N12	-4	0.44	0.6	37	1	56*	55*
Cc1ccccc1NCC(=O)N/N=C/c1c(C)c(C(=O)c2ccc(Cl)cc2)n2ccccc12	1	0.82	1	-3	0.99	18	/
C#CCOCCOCCOCCNc1nc(N2CCN(C(=O)CCCCCCCCCCNC(=O)[C@H]([C@@H](C)CC)n3cc(CCCCN=C(N)N)nn3)CC2)nc(N2CCN(C(=O)CCCCCCCCCCNC(=O)[C@H]([C@@H](C)CC)n3cc(CCCCN=C(N)N)nn3)CC2)n1	-47	10*	/	/	1.5	i	i
O=S(=O)(Nc1ccc(-n2cnnn2)cc1)c1ccc(F)c(F)c1F	0	1	/	/	1	-5	/
CSCCC(NC(=O)c1ccccc1Cl)C(=O)NNC(=O)c1csc(N2CCOCC2)n1 (centres undefined)	-81	1	/	/	1.8	-2	/
COC(=O)Nc1ccc(S(=O)(=O)Nc2ccc(C)cc2)cc1	/	/	0.9	6	/	/	/
CCOc1ccc(C(=O)Nc2cccc3ncccc23)cc1Br	2	0.97	1.1	-12	0.98	3	/
COc1ccccc1N(CC(=O)Nc1ccc(Cc2ccncc2)cc1)S(=O)(=O)c1ccccc1	-23	1.2	/	/	1.2	-22	/
COc1ccccc1C(CC(=O)Nc1ccc(Cl)cc1)c1ccc(OC(C)C)cc1 (centres undefined)	-28	3.7*	0.4	/	1.3	-268	-91
CC1(C)CC(=O)C=C(c2cccc3c2sc2ccccc23)C1	-4	1	/	/	1	0	/
CNC(=O)c1ccsc1NC(=O)C1CCN(S(=O)(=O)c2cccs2)CC1	-13	0.88	/	/	1.1	12	/
O=C(C1=C[C@@H](c2ccc(C(F)(F)F)cc2)C[C@@H](OCc2ccc(CO)cc2)O1)N1CCN(Cc2ccccc2)CC1	-1	1	1	3	1	-4	/
Cc1ccccc1-c1n[nH]c(=S)n1/N=C/C=C/c1ccco1	-4	0.56	/	/	1	44*	50*
N#Cc1c(SCC(=O)Nc2nncs2)sc2c(O)cc(=O)[nH]c12	-4	0.43	/	/	1	57*	70*
CCc1cccc2c(C(=O)CN3C(=O)N(C)C4(CCCCC4)C3=O)c[nH]c12	-3	0.96	/	/	1	4	/
